Test results reported in ChEMBL document CHEMBL1155784, “Aromatic 2-chloroethyl urea derivatives and bioisosteres. Part 2: Cytocidal activity and effects on the nuclear translocation of thioredoxin-1, and the cell cycle progression” (2008).
The source made the active and inactive calls. No cut-off for these calls is given here.

Tests used:
M21 [1] = assay: Inhibition of nuclear translocation of thioredoxin 1 in human M21 cells at 50 uM after 18 hrs by immunocytochemistry; type: functional, cell-based
Method in brief: (§1)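 M21 cells seeded on fibronectin-coated coverslips, held 18 h at 37 °C, then treated with compounds (5–50 µM; reference agents 0.1–40 µM) or 0.1% DMSO. Fixed in 3.7% formaldehyde, permeabilized with 0.1% saponin, and blocked in 3% BSA. Stained 1 h at 37 °C with anti-thioredoxin-1 monoclonal (1/200), then with Alexa-488 anti-mouse IgG plus DAPI for nuclei.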

HT-29 = assay: Growth inhibition of human HT29 cells after 48 hrs by sulforhodamine B assay; type: functional; details: for GI50: HT-29, 48 h
Method in brief: (§2)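 NCI-style sulforhodamine B assay. HT-29 (5×10³), M21 or MCF-7 (3.5×10³) cells were grown 24 h, then given DMSO-solubilized drug at 100 to 0.7 µM final (DMSO <0.5%) for 48 h. Fixed in cold 10% TCA, stained with 0.1% SRB, read at 585 nm after subtracting a day-0 plate. Inhibition is relative to DMSO controls; GI50 from at least triplicate runs.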

M21 [2] = assay: Growth inhibition of human M21 cells after 48 hrs by sulforhodamine B assay; type: functional; details: for GI50: M21, 48 h; method in brief: as §2
MCF7 [3] = assay: Growth inhibition of human MCF7 cells after 48 hrs by sulforhodamine B assay; type: functional; details: for GI50: MCF7, 48 h; method in brief: as §2
M21 [4] = assay: Inhibition of nuclear translocation of thioredoxin 1 in human M21 cells at 5 uM after 18 hrs by immunocytochemistry; type: functional, cell-based; method in brief: as §1
MCF7 [5] = assay: Cell cycle arrest in human MCF7 cells assessed as S phase accumulation at 2 times GI50 after 24 hrs by flow cytometry
MCF7 [6] = assay: Cell cycle arrest in human MCF7 cells assessed as G2/M phase accumulation at 2 times GI50 after 24 hrs by flow cytometry
MCF7 [7] = assay: Cell cycle arrest in human MCF7 cells assessed as G0/G1 phase accumulation at 2 times GI50 after 24 hrs by flow cytometry

`O=C(NCCCl)NC1c2ccccc2-c2ccccc21` was tested, and the Activity (M21 [1]) was “Active”.

Compound `O=C(CCl)NC(=O)Nc1ccc(OCc2ccccc2)cc1` has a GI50 (HT-29) of 2.6 µM, a GI50 (M21 [2]) of 5.1 µM and a GI50 (MCF7 [3]) of 4.6 µM. For the same compound, the Activity (M21 [4]) was “inactive”.

In the case of `c1ccc(COc2cccc(NC3=NCCO3)c2)cc1`, the GI50 (HT-29) is reported as 0.8 µM, the GI50 (M21 [2]) is reported as 1.5 µM and the GI50 (MCF7 [3]) is reported as 2.6 µM. For the same compound, the Activity (M21 [4]) was “inactive”.

`Cc1ccc(NC(=O)NC(=O)CCl)cc1C` was tested, and the Activity (M21 [4]) was “inactive”.

Work on `O=C(CCl)NC(=O)Nc1cccc(Oc2ccccc2)c1` yielded a GI50 (HT-29) of 5.2 µM, a GI50 (M21 [2]) of 5.3 µM and a GI50 (MCF7 [3]) of 8.1 µM. For the same compound, the Activity (M21 [4]) was “Active”.

`O=C(NCCCl)Nc1ccc(OCc2ccccc2)cc1` was tested, and the GI50 (HT-29) was 37.5 µM, the Activity (M21 [2]) was “inactive” and the GI50 (MCF7 [3]) was 79.7 µM. For the same compound, the Activity (M21 [1]) was “inactive”.

For `O=C(CCl)NC(=O)NC1c2ccccc2-c2ccccc21`, the Activity (M21 [4]) was “inactive”.

With `Cc1ccc(NC2=NCCO2)cc1` the Activity (M21 [1]) was “inactive”.

`c1cc(C2CCCCC2)ccc1NC1=NCCO1` showed a GI50 (HT-29) of 12.8 µM, a GI50 (M21 [2]) of 17.8 µM and a GI50 (MCF7 [3]) of 17.5 µM. The Activity (M21 [1]) was “Active”, the Activity (MCF7 [5]) was 16% and the Activity (MCF7 [6]) was 11%. It also gave an Activity (MCF7 [7]) of 73%.

With `c1ccc(Oc2ccc(NC3=NCCO3)cc2)cc1` the GI50 (HT-29) was 2 µM, the GI50 (M21 [2]) was 3.1 µM and the GI50 (MCF7 [3]) was 3.5 µM. For the same compound, the Activity (M21 [1]) was “inactive” and the Activity (M21 [4]) was “inactive”.

For `CCNC(=O)Nc1cccc(OC2CCCCCC2)c1`, the Activity (HT-29) was “inactive”, the Activity (M21 [2]) was “inactive” and the Activity (MCF7 [3]) was “inactive”.

For `O=C(CCl)NC(=O)Nc1ccc(Oc2ccccc2)cc1`, the GI50 (HT-29) was 3.6 µM, the GI50 (M21 [2]) was 4.2 µM and the GI50 (MCF7 [3]) was 4.2 µM. The Activity (M21 [4]) was “inactive”.

`O=C(CCl)NC(=O)Nc1cccc(OCc2ccccc2)c1` was tested, and the GI50 (HT-29) was 6.5 µM, the GI50 (M21 [2]) was 4.5 µM and the GI50 (MCF7 [3]) was 6.2 µM. For the same compound, the Activity (M21 [4]) was “inactive”.

For `c1cc(NC2=NCCO2)cc(OC2CCCC2)c1`, the GI50 (HT-29) was 52.2 µM, the GI50 (M21 [2]) was 76.9 µM and the GI50 (MCF7 [3]) was 62.1 µM. The Activity (M21 [1]) was “Active”, the Activity (MCF7 [5]) was 17% and the Activity (MCF7 [6]) was 6%. For the same compound, the Activity (MCF7 [7]) was 77%.

For `O=C(CCl)NC(=O)Nc1ccc2c(c1)CCC2`, the Activity (M21 [4]) was “Active”.

`c1cc(OC2CCCC2)ccc1NC1=NCCO1` was tested, and the GI50 (HT-29) was 16.1 µM, the GI50 (M21 [2]) was 21.1 µM and the GI50 (MCF7 [3]) was 23.1 µM. The Activity (M21 [1]) was “Active”, the Activity (MCF7 [5]) was 23% and the Activity (MCF7 [6]) was 7%. For the same compound, the Activity (MCF7 [7]) was 70%.

For `CCNC(=O)Nc1ccc2c(c1)CCC2`, the Activity (HT-29) was “inactive”, the Activity (M21 [2]) was “inactive” and the Activity (MCF7 [3]) was “inactive”.

For `O=C(CCl)NC(=O)NC1C2CC3CC(C2)CC1C3` (stereo not given), the GI50 (HT-29) was 5.1 µM, the GI50 (M21 [2]) was 3.2 µM and the GI50 (MCF7 [3]) was 6.2 µM.

For `Cc1ccc(NC(=O)NCCCl)cc1`, the Activity (M21 [1]) was “Active”.

For `O=C(NCCCl)Nc1cccc(Oc2ccccc2)c1`, the Activity (M21 [1]) was “inactive”.

Work on `O=C(CCl)NC(=O)Nc1ccc2ccccc2c1` yielded a GI50 (HT-29) of 4.9 µM, a GI50 (M21 [2]) of 3.7 µM and a GI50 (MCF7 [3]) of 7.6 µM. For the same compound, the Activity (M21 [4]) was “inactive”.

With `C1COC(NC2C3CC4CC(C3)CC2C4)=N1` (stereo not given) the GI50 (HT-29) was 53.4 µM, the GI50 (M21 [2]) was 60.7 µM and the GI50 (MCF7 [3]) was 24.1 µM. For the same compound, the Activity (M21 [1]) was “Active”.

`O=C(CCl)NC(=O)Nc1ccc(-c2ccccc2)cc1` showed a GI50 (HT-29) of 2.3 µM, a GI50 (M21 [2]) of 1.4 µM and a GI50 (MCF7 [3]) of 3.9 µM. For the same compound, the Activity (M21 [4]) was “Active”.

With `Cc1ccc(NC(=O)NC(=O)CCl)cc1` the Activity (M21 [4]) was “Active”.

`O=C(NCCCl)NC1C2CC3CC(C2)CC1C3` (stereo not given) was tested, and the GI50 (HT-29) was 50.6 µM, the Activity (M21 [2]) was “inactive” and the GI50 (MCF7 [3]) was 11.3 µM. For the same compound, the Activity (M21 [1]) was “inactive”.

With `c1ccc2c(c1)-c1ccccc1C2NC1=NCCO1` the Activity (M21 [1]) was “Active”.

`CCNC(=O)Nc1ccc(C2CCCCC2)cc1` was tested, and the Activity (HT-29) was “inactive”, the Activity (M21 [2]) was “inactive” and the Activity (MCF7 [3]) was “inactive”.

`c1ccc2cc(NC3=NCCO3)ccc2c1` gave a GI50 (HT-29) of 2 µM, a GI50 (M21 [2]) of 3.5 µM and a GI50 (MCF7 [3]) of 4.5 µM. The Activity (M21 [1]) was “Active” and the Activity (M21 [4]) was “Active”.

With `CCNC(=O)Nc1ccc(OC2CCCCC2)cc1` the Activity (HT-29) was “inactive”, the Activity (M21 [2]) was “inactive” and the Activity (MCF7 [3]) was “inactive”.
